Experiment [1] is described as follows: reducers of endogenous Her2 protein level, primary screen, SKBR3 breast tumor cells, AlphaScreen, ATP viability (AID 461;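 active = Her2 level under about 52% in both replicate screens, with viability over 70% of control, limit read from the data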;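 as to Her2 level: lower value means less Her2 protein in the cells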;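 as to viability: percent of carrier control wells set as 100% viability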). The settings on record: 18-24 h, measured here: SKBR3 viability, ATP luminescence, at 10 µM. In general terms: Bead proximity is the source of the signal in Alpha formats.
Experiment [2] concerns the target Receptor tyrosine-protein kinase erbB-2 (Homo sapiens) (UniProt P04626). The experiment is described as above. Particulars: 18-24 h, at 10 µM, stronger effect = lower value.
Experiment [3] can be described thus: SK-BR-3 cell growth inhibitors, pilot screen, 24 h, human (AID 572).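 Also: compound exposure lasted between 18 and 24 h rather than exactly 24 h; 100% = carrier-treated control wells.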 Particulars: SK-BR-3 viability, CellTiter-Glo luminescence, at 10 µM, stronger effect = lower value. For orientation: In ATP-based viability assays light output follows the ATP content of the culture.
The nature of experiment [4]: HUVEC growth inhibition – cell-based, human, primary screen (AID 575;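 active = viability at or below 30% in both replicate assays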;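 also: 100% = median of untreated cell wells with 0.1% DMSO on each plate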). The settings on record: HUVEC proliferation, CellTiter-Glo luminescence, 72 h; at 10 µM; stronger effect = lower value. The method in brief: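 Timing: 72 h treatment at 37 °C; material: HUVEC primary cells; technique: CellTiter-Glo luminescence measuring cellular ATP; controls: vehicle and MePR control wells; measure: percent of median DMSO-control luminescence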

Experiment [5] can be described thus: growth inhibitors of H69AR lung tumor, primary screen, human, duplicate replicates (AID 580;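 active = viability at or under a set limit in both replicates, limit being median viability minus 3 SD, cut at about 48% in these data, passing the limit was not always enough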;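 also: 100% = mean luminescence of untreated wells and 0% = no signal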). The settings on record: H69AR lung tumor cells viability, ATP luminescence, 72 h; at 10 µM; stronger effect = lower value.
Experiment [6] is described as follows: reversal of MRP1-mediated doxorubicin resistance, pilot screen, H69AR cells, doxorubicin co-treatment (AID 601;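 active = viability loss from added drug above about 55%, and viability with drug at most 40%, in both replicates, limit read from the data, passing the limit was not always enough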). The settings on record: CellTiter-Glo, 72 h, at 10 µM; for differential viability (reversal): stronger effect = higher value.
Experiment [7] in a line: 384-well plate pilot, post-Golgi transport modulator project, inhibition of yeast transport mutant growth (AID 636; in the data active = inhibition above about 31%). Particulars: absorbance 615 nm, about 18 h, stronger effect = higher value.
Experiment [8] can be described thus: growth suppression of yeast trafficking mutant, preliminary HTS, modulators of trafficking downstream of Golgi apparatus project, 1536-format plate, OD 615 nm (AID 637; in the data active = inhibition above about 30%). Particulars: yeast transport mutant growth, absorbance 615 nm, 18 h; stronger effect = higher value.
Where [9] appears, read: H69AR cells + 2 uM doxorubicin, measured here: viability with 2 uM doxorubicin, stronger effect = lower value.
Where [10] appears, read: H69AR cells, compound alone cytotoxicity.

Calls of active or inactive are those of the source.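 The calls were made as follows, unless noted: active = viability at or below 10% of carrier control in both of two separate runs; inconclusive = viability at or below 10% in only one of the two runs; inactive = the rest.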

As usually defined, the viability is a read-out of living cells in per cent, often relative to untreated cells. In general, inhibition refers to the drop in the measured response relative to a control, in per cent.

Chain of Receptor tyrosine-protein kinase erbB-2 (Homo sapiens) (P04626 whole entry, looked up): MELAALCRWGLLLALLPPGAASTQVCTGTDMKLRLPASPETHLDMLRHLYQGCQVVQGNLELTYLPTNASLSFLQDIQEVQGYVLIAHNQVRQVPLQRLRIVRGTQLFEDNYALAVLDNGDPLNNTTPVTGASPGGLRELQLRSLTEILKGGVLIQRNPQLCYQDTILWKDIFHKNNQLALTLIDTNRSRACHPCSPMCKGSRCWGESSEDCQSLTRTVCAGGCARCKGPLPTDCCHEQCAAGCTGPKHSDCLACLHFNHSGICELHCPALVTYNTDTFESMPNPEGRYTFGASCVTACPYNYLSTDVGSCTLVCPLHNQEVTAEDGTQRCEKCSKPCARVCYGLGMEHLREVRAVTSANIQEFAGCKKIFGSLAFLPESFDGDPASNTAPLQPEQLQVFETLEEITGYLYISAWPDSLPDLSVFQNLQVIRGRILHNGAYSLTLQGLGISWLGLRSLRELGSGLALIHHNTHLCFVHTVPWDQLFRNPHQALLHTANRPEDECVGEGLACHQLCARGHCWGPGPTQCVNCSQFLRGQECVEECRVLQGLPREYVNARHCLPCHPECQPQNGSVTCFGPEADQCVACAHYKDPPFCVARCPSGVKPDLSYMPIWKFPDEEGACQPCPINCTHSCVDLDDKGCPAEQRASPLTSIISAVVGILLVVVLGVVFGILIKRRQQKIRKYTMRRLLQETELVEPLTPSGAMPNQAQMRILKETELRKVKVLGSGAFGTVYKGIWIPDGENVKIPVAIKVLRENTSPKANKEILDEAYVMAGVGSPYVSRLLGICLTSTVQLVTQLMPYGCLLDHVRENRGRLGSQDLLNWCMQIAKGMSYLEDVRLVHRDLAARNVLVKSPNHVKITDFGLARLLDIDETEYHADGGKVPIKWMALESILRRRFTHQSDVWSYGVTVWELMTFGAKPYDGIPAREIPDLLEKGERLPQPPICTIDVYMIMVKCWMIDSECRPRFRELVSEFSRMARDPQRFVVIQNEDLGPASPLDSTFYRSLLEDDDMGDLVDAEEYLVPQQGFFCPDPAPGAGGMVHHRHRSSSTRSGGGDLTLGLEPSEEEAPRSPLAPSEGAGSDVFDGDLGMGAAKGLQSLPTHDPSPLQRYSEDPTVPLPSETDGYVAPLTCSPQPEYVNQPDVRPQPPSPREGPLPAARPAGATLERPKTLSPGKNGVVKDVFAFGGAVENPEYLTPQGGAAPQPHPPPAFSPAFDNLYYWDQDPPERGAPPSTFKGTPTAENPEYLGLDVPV

Regarding `COc1cc(C(=O)N2CCC(c3nc(-c4cccnc4)no3)CC2)cc(OC)c1OC`, the viability is 96% in experiment [1]; 96% (inactive) in experiment [3]; 110% (inactive) in experiment [4]; 93.9% (inactive) in experiment [5]; 82.8% in experiment [6] (setting [9]); 93.9% in experiment [6] (setting [10]). Besides, the Her2 level in experiment [2] is 110% (inactive). Also, the differential viability (reversal) in experiment [6] (H69AR cells + 2 uM doxorubicin) is 11.1% (inactive). Moreover, the figures for the inhibition in experiment [7] and in experiment [8] were -2.16% (inactive) and 6% (inactive), respectively.

With `CC(=O)c1ccc(OC(=O)c2cccs2)cc1`, the viability is 86% in experiment [1]; 86% (inactive) in experiment [3]; 94.1% (inactive) in experiment [4]; 105% (inactive) in experiment [5]; 110% in experiment [6] (setting [9]); 105% in experiment [6] (setting [10]). Besides, the Her2 level in experiment [2] was 94.5% (inactive). Further, the differential viability (reversal) in experiment [6] (H69AR cells + 2 uM doxorubicin) is -5.42% (inactive). The inhibition in experiment [7] is -3.11% (inactive); in experiment [8], 3.61% (inactive).

`CCOC(=O)N1CCC2(CC1)CC(=O)c1c(ccc3oc(C(=O)O)c(C)c13)O2`: the viability is 118% in experiment [1]; 118% (inactive) in experiment [3]; 111% (inactive) in experiment [4]; 92.3% (inactive) in experiment [5]; 88.7% in experiment [6] (setting [9]); 92.3% in experiment [6] (setting [10]). Moreover, the Her2 level in experiment [2] is 96% (inactive). Moreover, the differential viability (reversal) in experiment [6] (H69AR cells + 2 uM doxorubicin) is 3.56% (inactive). The values for the inhibition in experiment [7] and in experiment [8] were -0.79% (inactive) and -4.55% (inactive), respectively.

In the case of `CCOC(=O)c1ccccc1NC(=O)CSc1nc2c(c(=O)n(C)c(=O)n2C)n1C`, the viability in experiment [1] is 100%; in experiment [3] it was 100% (inactive); in experiment [4], 101% (inactive); in experiment [5], 92.4% (inactive); in experiment [6] (setting [9]) it was 85.9%; in experiment [6] (setting [10]), 92.4%. Moreover, the Her2 level in experiment [2] was 92% (inactive). Besides, the differential viability (reversal) in experiment [6] (H69AR cells + 2 uM doxorubicin) was 6.47% (inactive). The inhibition was -1.58% (inactive) in experiment [7] and 0.16% (inactive) in experiment [8].

As to `COc1cccc(Nc2cc(C)nc3ccccc23)c1`, the viability was 77% in experiment [1]; 77% (inactive) in experiment [3]; 85.4% (inactive) in experiment [4]; 74.4% (inactive) in experiment [5]; 75.4% in experiment [6] (setting [9]); 74.4% in experiment [6] (setting [10]). Moreover, in experiment [2], the Her2 level was 83% (inactive). Also, the differential viability (reversal) in experiment [6] (H69AR cells + 2 uM doxorubicin) was -1.05% (inactive). The inhibition in experiment [7] was -4.4% (inactive); in experiment [8], 1.11% (inactive).

Take `Cc1ccc(C2c3sc(=O)[nH]c3SC3C(=O)NC(=O)C32)cc1` (stereo not given): the viability in experiment [1] is 94%; in experiment [3], 94% (inactive); in experiment [4], 111% (inactive); in experiment [5], 105% (inactive); in experiment [6] (setting [9]) it was 99.2%; in experiment [6] (setting [10]) it was 105%. The Her2 level in experiment [2] was 87% (inactive). Further, the differential viability (reversal) in experiment [6] (H69AR cells + 2 uM doxorubicin) was 6.17% (inactive). For the same compound, the inhibition in experiment [7] is -5.62% (inactive); in experiment [8], -4.29% (inactive).

Turning to `CC1(C(=O)CSc2nc3ccccc3s2)CCC(=O)O1` (stereo not given), the viability was 107% in experiment [1]; 107% (inactive) in experiment [3]; 73.2% (inactive) in experiment [4]; 90.1% (inactive) in experiment [5]; 87% in experiment [6] (setting [9]); 90.1% in experiment [6] (setting [10]). Besides, the Her2 level in experiment [2] was 89% (inactive). Moreover, the differential viability (reversal) in experiment [6] (H69AR cells + 2 uM doxorubicin) was 3.12% (inactive). For the same compound, the inhibition in experiment [7] is -7.4% (inactive); in experiment [8], -3.17% (inactive).

As for `COc1ccc(C)cc1NC(=O)CN(Cc1nnc(-c2ccc(Cl)cc2)o1)C1CCCC1`, the viability in experiment [1] is 89%; in experiment [3] it was 89% (inactive); in experiment [4], 84.5% (inactive); in experiment [5], 4.7% (active); in experiment [6] (setting [9]) it was 38.6%; in experiment [6] (setting [10]), 4.7%. Moreover, the Her2 level in experiment [2] was 89.5% (inactive). In addition, in experiment [6] (H69AR cells + 2 uM doxorubicin), the differential viability (reversal) was -33.9% (inactive). For the same compound, the values for the inhibition in experiment [7] and in experiment [8] were -4.73% (inactive) and -2.95% (inactive), respectively.

Regarding `CCC(CO)Nc1ncnc2c1cnn2-c1ccc(Cl)cc1` (stereo not given), the viability is 94.5% in experiment [1]; 94.5% (inactive) in experiment [3]; 91.7% (inactive) in experiment [4]; 93.7% (inactive) in experiment [5]; 80.2% in experiment [6] (setting [9]); 93.7% in experiment [6] (setting [10]). The Her2 level in experiment [2] is 126% (inactive). Further, the differential viability (reversal) in experiment [6] (H69AR cells + 2 uM doxorubicin) was 13.5% (inactive). For the same compound, the inhibition in experiment [7] was -5.73% (inactive); in experiment [8], -5% (inactive).

As for `COC(=O)c1ccccc1NC(=O)CSc1nnnn1C1CCCCC1`, the viability is 120% in experiment [1]; 120% (inactive) in experiment [3]; 81.2% (inactive) in experiment [4]; 85.9% (inactive) in experiment [5]; 85% in experiment [6] (setting [9]); 85.9% in experiment [6] (setting [10]). Also, in experiment [2], the Her2 level was 112% (inactive). Besides, in experiment [6] (H69AR cells + 2 uM doxorubicin), the differential viability (reversal) was 0.925% (inactive). Further, the inhibition in experiment [7] was -5.6% (inactive); in experiment [8], -2.26% (inactive).

Turning to `COc1cc(S(=O)(=O)n2nnc3ccccc32)c(OC)cc1Cl`, the viability was 96% in experiment [1]; 96% (inactive) in experiment [3]; 77% (inactive) in experiment [4]; 84.9% (inactive) in experiment [5]; 87.9% in experiment [6] (setting [9]); 84.9% in experiment [6] (setting [10]). Also, the Her2 level in experiment [2] is 81.5% (inactive). The differential viability (reversal) in experiment [6] (H69AR cells + 2 uM doxorubicin) was -3.02% (inactive). In addition, the figures for the inhibition in experiment [7] and in experiment [8] were -2.8% (inactive) and 41.8% (active), respectively.

As to `CCCS(=O)(=O)N1CCN(Cc2ccc(OCc3ccccc3)c(OC)c2)CC1`, the viability was 84.5% in experiment [1]; 84.5% (inactive) in experiment [3]; 105% (inactive) in experiment [4]; 87.8% (inactive) in experiment [5]; 93.1% in experiment [6] (setting [9]); 87.8% in experiment [6] (setting [10]). In addition, the Her2 level in experiment [2] was 114% (inactive). Further, in experiment [6] (H69AR cells + 2 uM doxorubicin), the differential viability (reversal) was -5.26% (inactive). Moreover, the values for the inhibition in experiment [7] and in experiment [8] were 4.19% (inactive) and 30.2% (active), respectively.

In the case of `Cc1ccc(C)c(S(=O)(=O)NCc2ccc(C(=O)N3CCN(C)CC3)cc2)c1`, the viability in experiment [1] is 99.5%; in experiment [3], 99.5% (inactive); in experiment [4], 89.7% (inactive); in experiment [5], 91.7% (inactive); in experiment [6] (setting [9]), 86.5%; in experiment [6] (setting [10]) it was 91.7%. For the same compound, in experiment [2], the Her2 level is 85.5% (inactive). In addition, the differential viability (reversal) in experiment [6] (H69AR cells + 2 uM doxorubicin) is 5.15% (inactive). Besides, the figures for the inhibition in experiment [7] and in experiment [8] were -5.68% (inactive) and -3% (inactive), respectively.

For the compound `COc1ccccc1-n1nnnc1SCc1ccccc1`, the viability is 103% in experiment [1]; 103% (inactive) in experiment [3]; 90.6% (inactive) in experiment [4]; 97.1% (inactive) in experiment [5]; 80.3% in experiment [6] (setting [9]); 97.1% in experiment [6] (setting [10]). Further, the Her2 level in experiment [2] was 94% (inactive). Also, the differential viability (reversal) in experiment [6] (H69AR cells + 2 uM doxorubicin) is 16.7% (inactive). Further, the results for the inhibition in experiment [7] and in experiment [8] were -4.27% (inactive) and 1.61% (inactive), respectively.

Consider `CCOC(=O)CNC(=O)c1c(C)nn(-c2ccccc2)c1Cl`, for which the viability in experiment [1] was 98.5%; in experiment [3], 98.5% (inactive); in experiment [4] it was 96.2% (inactive); in experiment [5], 90% (inactive); in experiment [6] (setting [9]), 90.9%; in experiment [6] (setting [10]), 90%. In addition, the Her2 level in experiment [2] was 86.5% (inactive). Further, in experiment [6] (H69AR cells + 2 uM doxorubicin), the differential viability (reversal) was -0.915% (inactive). Moreover, the results for the inhibition in experiment [7] and in experiment [8] were -2.63% (inactive) and -7.27% (inactive), respectively.

As to `NC(=O)CSc1nnc(-c2cc3ccccc3o2)n1Cc1ccccc1`, the viability was 92.5% in experiment [1]; 92.5% (inactive) in experiment [3]; 104% (inactive) in experiment [4]; 90.3% (inactive) in experiment [5]; 91.8% in experiment [6] (setting [9]); 90.3% in experiment [6] (setting [10]). In addition, the Her2 level in experiment [2] was 81.5% (inactive). Also, the differential viability (reversal) in experiment [6] (H69AR cells + 2 uM doxorubicin) is -1.59% (inactive). The inhibition in experiment [7] was -6.05% (inactive); in experiment [8], 0.67% (inactive).

These data come from PubChem BioAssay.
